Source: ChEMBL document CHEMBL1132424, “Design, synthesis, and evaluation of a novel sequence-selective epoxide-containing DNA cross-linking agent based on the pyrrolo[2, 1-c][1,4]benzodiazepine system” (J Med Chem, 1999)
pIC50: −log10 of the molar value.

Legend:
A2780 [1] = experiment: In vitro cytotoxicity against. ovarian carcinoma cell line A2780.; format: functional, cell-based, Homo sapiens
Summary of the method: (§1)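 Cells seeded and left to attach overnight, then exposed in quadruplicate wells to compound (20 mM DMSO stock diluted in growth medium) at final 100 µM to 2.5 nM for 96 h at 37 °C. Cells fixed with 10% trichloroacetic acid, stained with 0.4% sulforhodamine B, absorbance read at 540 nm. IC50 from concentration versus percent absorbance of untreated wells.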

A2780 [2] = experiment: In vitro cytotoxicity against. ovarian carcinoma cell line A2780cisR (cisplatin resistant counter part of A2780).; format: functional, cell-based, Homo sapiens; summary of the method: as §1
CH1 = experiment: In vitro cytotoxicity against ovarian carcinoma cell line CH1.; format: functional, cell-based, Homo sapiens; summary of the method: as §1
[3] = In vitro cytotoxicity against. ovarian carcinoma cell line CH1cisR (cisplatin resistant counter part of CH1).; format: functional, cell-based, Homo sapiens; summary of the method: as §1
Nucleic Acid [4] = experiment: Effect on thermal denaturation temperature of CT-DNA after incubation for 0 hours with the compound; format: functional; conditions: Bos taurus
Summary of the method: (§2)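 Calf thymus duplex DNA (100 µM in phosphate) with PBD at 20 µM (1:5 PBD/DNA ratio), added from concentrated MeOH solution. Buffer was 10 mM sodium phosphate, 1 mM Na2EDTA, pH 7.00. Incubated at 37 °C for the stated time, then A260 read while heating 40-98 °C at 1 °C/min. Tm taken from d(A260)/dT maxima, MeOH-corrected. ΔTm = Tm(DNA+PBD) − Tm(DNA alone). Mean of three determinations.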

Nucleic Acid [5] = experiment: Effect on thermal denaturation temperature of CT-DNA after incubation for 18 hours with the compound; format: functional; conditions: Bos taurus; summary of the method: as §2
Nucleic Acid [6] = experiment: Effect on thermal denaturation temperature of CT-DNA after incubation for 4 hours with the compound; format: functional; conditions: Bos taurus; summary of the method: as §2
SK-OV-3 = experiment: In vitro cytotoxicity against. ovarian carcinoma cell line SKOV-3.; format: functional, cell-based, Homo sapiens; summary of the method: as §1
Nucleic Acid [7] = experiment: Effect on thermal denaturation temperature of CT-DNA after incubation for 36 hours with the compound; format: functional; conditions: Bos taurus; summary of the method: as §2

| Compound | pIC50 (A2780 [1]; Homo sapiens, A2780) | pIC50 (A2780 [2]; Homo sapiens, A2780) | pIC50 (CH1; Homo sapiens, CH1) | pIC50 ([3]; Homo sapiens, CH1cisR) | ΔTm (Nucleic Acid [4]) [°C] | ΔTm (Nucleic Acid [5]) [°C] | ΔTm (Nucleic Acid [6]) [°C] | pIC50 (SK-OV-3; Homo sapiens, SK-OV-3) | ΔTm (Nucleic Acid [7]) [°C] | pIC50 (A2780 [1]; a2780) | pIC50 (A2780 [2]; a2780) | pIC50 (CH1; ch1) | pIC50 ([3]; ch1cisr) | pIC50 (SK-OV-3; sk-ov-3) |
| --- | --- | --- | --- | --- | --- | --- | --- | --- | --- | --- | --- | --- | --- | --- |
| COc1cc2c(cc1OCCCOc1cc3c(cc1OC)C(=O)N1CCC[C@H]1C=N3)N=C[C@@H]1CCCN1C2=O [DSB-120] | 8.14 | 6.68 | 7.48 | 7.66 | 10.2 | 15.1 | 13.1 | 6.13 | – | – | – | – | – | – |
| COc1cc2c(cc1O)N=C[C@@H]1CCCN1C2=O | – | – | – | – | 0.3 | 0.7 | 0.5 | – | 0.7 | – | – | – | – | – |
| COc1cc2c(cc1OCC1CO1)N=C[C@@H]1CCCN1C2=O (some centres undefined) | 7.35 | 6.70 | 7.23 | 7.33 | 0.5 | 1.3 | 0.8 | 5.89 | 1.5 | – | – | – | – | – |
| CISPLATIN | – | – | – | – | – | – | – | – | – | 6.80 | 5.21 | 7.54 | 6.77 | 5.38 |
| C=CCOc1cc2c(cc1OC)C(=O)N1CCC[C@H]1C=N2 | 5.98 | 5.78 | 6.80 | 6.87 | 0.4 | 0.8 | 0.7 | 5.48 | – | – | – | – | – | – |
